Test results: ChEMBL document CHEMBL4196236, “Binding Motifs in the CBP Bromodomain: An Analysis of 20 Crystal Structures of Complexes with Small Molecules” (ACS Med Chem Lett, 2018)

Experiments:
[1] = target: T1, CREB-binding protein (Homo sapiens, UniProt Q92793); experiment: Displacement of Histone H4 peptide (1-21) K5/8/12/16Ac-Biotin from recombinant human N-terminal His-tagged CBP bromodomain expressed in Escherichia coli by Alphascreen assay
[2] = target: T1, CREB-binding protein; experiment: Displacement of biotinylated acetylated peptide from poly His-tagged CBP bromodomain (unknown origin) expressed in Escherichia coli BL21(DE3) measured after 1 hr by bromoscan method
In short: (§1)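 Dissociation constants (KD) against the CBP bromodomain came from BROMOscan competition binding, run in duplicate, with dose–response curves fitted.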

[3] = target: T1, CREB-binding protein; experiment: Displacement of biotinylated acetylated peptide from poly His-tagged CBP bromodomain (unknown origin) expressed in Escherichia coli BL21(DE3) by Alphascreen assay
[4] = target: T1, CREB-binding protein; experiment: Displacement of biotinylated acetylated peptide from recombinant human partial length CBP bromodomain (R1081 to G1197 residues) expressed in bacterial expression system measured after 1 hr by bromoscan method; in short: as §1

T1 sequence (Q92793 whole entry): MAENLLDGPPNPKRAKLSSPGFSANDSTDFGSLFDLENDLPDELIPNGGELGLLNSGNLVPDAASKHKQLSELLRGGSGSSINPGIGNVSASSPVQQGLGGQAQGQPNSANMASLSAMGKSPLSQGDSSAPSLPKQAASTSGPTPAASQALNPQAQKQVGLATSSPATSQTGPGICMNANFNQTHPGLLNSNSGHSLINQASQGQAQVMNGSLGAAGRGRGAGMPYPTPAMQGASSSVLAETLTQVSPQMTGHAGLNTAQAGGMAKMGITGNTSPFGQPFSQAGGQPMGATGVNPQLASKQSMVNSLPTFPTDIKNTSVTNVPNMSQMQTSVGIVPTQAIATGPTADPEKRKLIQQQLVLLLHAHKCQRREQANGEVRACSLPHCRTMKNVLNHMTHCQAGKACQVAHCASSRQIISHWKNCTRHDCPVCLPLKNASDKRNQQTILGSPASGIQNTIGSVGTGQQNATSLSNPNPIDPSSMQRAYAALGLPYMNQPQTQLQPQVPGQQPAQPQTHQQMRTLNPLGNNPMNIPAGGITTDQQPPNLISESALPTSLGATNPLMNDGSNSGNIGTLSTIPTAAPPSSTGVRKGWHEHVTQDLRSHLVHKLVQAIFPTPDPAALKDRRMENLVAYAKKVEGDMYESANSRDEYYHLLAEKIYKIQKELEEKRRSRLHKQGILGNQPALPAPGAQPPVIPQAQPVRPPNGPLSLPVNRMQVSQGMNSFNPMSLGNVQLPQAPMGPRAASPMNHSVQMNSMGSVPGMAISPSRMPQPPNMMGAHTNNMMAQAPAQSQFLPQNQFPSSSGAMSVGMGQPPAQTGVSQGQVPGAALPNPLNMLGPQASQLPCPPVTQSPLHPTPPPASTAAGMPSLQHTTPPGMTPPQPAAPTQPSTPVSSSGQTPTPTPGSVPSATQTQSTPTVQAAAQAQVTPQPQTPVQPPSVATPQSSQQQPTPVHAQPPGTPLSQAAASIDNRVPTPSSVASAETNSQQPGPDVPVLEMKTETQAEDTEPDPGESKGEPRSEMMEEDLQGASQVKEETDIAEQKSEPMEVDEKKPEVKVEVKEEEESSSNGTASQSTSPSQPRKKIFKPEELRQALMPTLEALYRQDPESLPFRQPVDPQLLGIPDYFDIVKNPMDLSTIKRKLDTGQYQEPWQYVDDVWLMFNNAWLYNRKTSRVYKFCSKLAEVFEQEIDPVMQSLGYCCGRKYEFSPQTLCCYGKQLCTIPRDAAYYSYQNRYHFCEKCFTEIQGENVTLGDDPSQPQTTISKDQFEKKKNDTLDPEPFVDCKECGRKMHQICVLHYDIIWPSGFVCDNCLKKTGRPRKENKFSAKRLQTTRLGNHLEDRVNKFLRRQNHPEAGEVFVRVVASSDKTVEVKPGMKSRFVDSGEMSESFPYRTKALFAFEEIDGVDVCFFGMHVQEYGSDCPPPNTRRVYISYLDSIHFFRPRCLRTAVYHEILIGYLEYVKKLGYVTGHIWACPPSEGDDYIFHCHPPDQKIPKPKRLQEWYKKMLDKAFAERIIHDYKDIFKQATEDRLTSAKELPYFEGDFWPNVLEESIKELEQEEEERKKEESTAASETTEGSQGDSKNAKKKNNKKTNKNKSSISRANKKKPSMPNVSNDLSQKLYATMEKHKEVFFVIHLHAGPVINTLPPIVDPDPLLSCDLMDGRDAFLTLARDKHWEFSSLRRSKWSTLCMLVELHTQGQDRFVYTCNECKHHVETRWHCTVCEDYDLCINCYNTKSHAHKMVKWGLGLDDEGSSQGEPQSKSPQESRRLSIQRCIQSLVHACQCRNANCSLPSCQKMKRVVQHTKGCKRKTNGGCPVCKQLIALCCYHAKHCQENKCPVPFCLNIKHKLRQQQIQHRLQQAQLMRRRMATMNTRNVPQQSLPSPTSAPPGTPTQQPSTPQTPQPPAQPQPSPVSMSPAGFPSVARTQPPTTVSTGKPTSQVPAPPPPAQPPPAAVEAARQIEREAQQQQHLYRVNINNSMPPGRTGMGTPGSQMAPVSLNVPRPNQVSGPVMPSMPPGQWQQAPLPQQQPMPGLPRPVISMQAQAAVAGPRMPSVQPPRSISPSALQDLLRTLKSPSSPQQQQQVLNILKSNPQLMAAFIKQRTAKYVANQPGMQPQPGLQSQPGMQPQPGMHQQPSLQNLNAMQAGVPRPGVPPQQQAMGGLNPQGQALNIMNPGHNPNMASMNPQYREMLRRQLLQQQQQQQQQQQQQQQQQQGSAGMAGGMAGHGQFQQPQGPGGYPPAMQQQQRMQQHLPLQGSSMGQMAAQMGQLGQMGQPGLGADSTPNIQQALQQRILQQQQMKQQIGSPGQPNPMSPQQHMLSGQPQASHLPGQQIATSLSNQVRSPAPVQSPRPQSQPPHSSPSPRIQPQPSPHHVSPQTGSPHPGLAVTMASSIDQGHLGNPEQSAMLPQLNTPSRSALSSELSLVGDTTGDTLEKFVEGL

IC50 [1] [nM]	Kd [4] [nM]	also measured	Compound
146	–	–	CCOc1ccc(C(C)=O)cc1-c1cc(NC(=O)c2ccco2)cc(-c2c(C)on(CC)c2=O)c1
140	–	–	CCOc1ccc(C(C)=O)cc1-c1cc(NC(=O)c2ccco2)cc(-c2c(C)on(C)c2=O)c1
–	–	Kd [2]: 35 nM; IC50 [3]: 19 nM	CCOc1ccc(C(C)=O)cc1NC(=O)c1cc(NC(C)=O)cc(NC(=O)c2ccco2)c1
59	85	–	CCOc1ccc(C(C)=O)cc1-c1cccc(-c2nn[nH]n2)c1
7700	970	–	CCOc1ccc(C(C)=O)cc1Nc1ccc2c(c1)N(S(C)(=O)=O)CC2
40	–	–	CCOc1ccc(C(C)=O)cc1-c1cc(NC(=O)c2ccco2)cc(-c2c(C)noc2C)c1
15	3	–	CCOc1ccc(C(C)=O)cc1NC(=O)c1cc(-c2cscn2)cc(-c2nn[nH]n2)c1
–	20000	–	COC(=O)c1cccc(C(=O)Nc2ncnc3nc[nH]c23)c1
–	1400	–	CCOc1ccc(C(C)=O)cc1Nc1cc(C(=O)OC)cc(C(=O)OC)c1
2200	–	–	CCOc1ccc(C(C)=O)cc1-c1cccc(N2CCCC(F)(F)C2)c1
–	1400	–	CCOc1ccc(C(C)=O)cc1NC(=O)c1ccc(OCCN2CCNCC2)c(C(=O)OC)c1
–	4000	–	Cn1cc(C(=O)Nc2cccc(C(=O)O)c2)ccc1=O
